A short description of assay [1]: (§1) Inhibition of SARS coronavirus papain-like protease (1541 to 1855 amino acids) expressed in Escherichia coli BL21 (DE3) using Z-RLRGG-AMC as substrate by fluorogenic assay. Details: species or system Severe acute respiratory syndrome-related coronavirus. An outline of the steps: (§2)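 Protease domain construct His-tagged, purified by nickel affinity, ion-exchange and gel filtration, tag removed by TEV. […] AMC release followed continuously at ex 360/em 460 nm. IC50 is the concentration giving 50% activity loss; three repeat experiments, standard deviation.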

The subject of assay [2] is Severe acute respiratory syndrome-related coronavirus. The description is as §1. An outline of the steps: as §2
The nature of assay [3]: Mixed-type of inhibition of SARS coronavirus papain-like protease (1541 to 1855 amino acids) expressed in Escherichia coli BL21 (DE3) using Z-RLRGG-AMC as substrate by Dixon plot analysis. The arrangement: species or system Severe acute respiratory syndrome-related coronavirus.

As for `COc1ccc([C@@H]2CC(=O)c3c(cc(O)c(C/C=C(\C)CCC=C(C)C)c3O)O2)cc1O`, in assay [1], the IC50 was found to be 12.7 µM. In addition, in assay [2], the inhibition entry was “Dose-dependent effect”. For the same molecule, the affinity in assay [3], expressed as Ki, was 6.9 µM.

On to `COc1cc([C@H]2Oc3cc(O)c(C/C=C(\C)CCC=C(C)C)c(O)c3C(=O)[C@@H]2O)ccc1O`, for which half-maximal inhibition in assay [1] (IC50) required 9.5 µM. Further, in assay [2], the inhibition result was “Dose-dependent effect”. In assay [3], this molecule returned a Ki of 6.6 µM.

On to `COc1cc([C@@H]2CC(=O)c3c(cc4c(c3O)CCC(C)(CCCC(C)(C)O)O4)O2)cc(O)c1OC` (some centres undefined), for which the midpoint of inhibition in assay [1], the IC50, lay at 11.6 µM. The inhibition entry in assay [2] was “Dose-dependent effect”. The Ki in assay [3] was determined as 5 µM.

As for `COc1cc([C@@H]2CC(=O)c3c(cc4c(c3O)CCC(C)(CCCC(C)(C)O)O4)O2)cc(OC)c1O` (some centres undefined), inhibition in assay [1] was half-maximal at 12.5 µM (IC50). The inhibition entry in assay [2] is “Dose-dependent effect”. This molecule had a Ki in assay [3] of 13 µM.

Turning to `COc1ccc([C@H]2Oc3cc(O)c(C/C=C(\C)CCC=C(C)C)c(O)c3C(=O)[C@@H]2O)cc1O`, in assay [1], it took 9.2 µM to reach half-maximal inhibition (IC50). Further, the inhibition entry in assay [2] is “Dose-dependent effect”. The Ki in assay [3] was determined as 6.3 µM.

Turning to `COc1ccc([C@@H]2CC(=O)c3c(cc4c(c3O)CCC(C)(CCCC(C)(C)O)O4)O2)cc1O` (some centres undefined), the inhibition result in assay [2] is “Dose-dependent effect”.

In assay [1], `CC(C)=CCC/C(C)=C/Cc1c(O)cc2c(c1O)C(=O)C[C@@H](c1ccc(O)c(O)c1)O2` [NYMPHAEOL A] yielded an IC50 of 10.4 µM. Further, the inhibition entry in assay [2] was “Dose-dependent effect”. The inhibition constant (Ki) in assay [3] was 5.1 µM.

Turning to `COc1cc([C@H]2Oc3cc4c(c(O)c3C(=O)[C@@H]2O)CCC(C)(CCCC(C)(C)O)O4)ccc1O` (some centres undefined), half-maximal inhibition in assay [1] (IC50) required 5 µM. Further, in assay [2], the inhibition entry is “Dose-dependent effect”. This molecule also yielded an inhibitory constant (Ki) in assay [3] of 3.7 µM.

`CC(C)(O)CCCC1(C)CCc2c(cc3c(c2O)C(=O)C[C@@H](c2ccc(O)c(O)c2)O3)O1` (some centres undefined) returned a concentration for half-maximal inhibition (IC50) in assay [1] of 6.2 µM. Besides, the inhibition entry in assay [2] was “Dose-dependent effect”. This molecule gave a Ki in assay [3] of 4.8 µM.

`COc1cc([C@@H]2CC(=O)c3c(cc(O)c(C/C=C(\C)CCC=C(C)C)c3O)O2)ccc1O` returned an IC50 in assay [1] of 13.2 µM. In assay [2], the inhibition entry was “Dose-dependent effect”. The same molecule returned an inhibition constant (Ki) in assay [3] of 7.1 µM.

For the molecule `CC(C)=CCC/C(C)=C/Cc1c(O)cc2c(c1O)C(=O)C[C@@H](c1ccc(O)cc1)O2` [BONANNIONE A], the IC50 in assay [1] was 14.4 µM. In addition, the inhibition result in assay [2] was “Dose-dependent effect”. The molecule further returned a Ki in assay [3] of 7.8 µM.

The molecule `COc1cc([C@@H]2CC(=O)c3c(cc(O)c(C/C=C(\C)CCC=C(C)C)c3O)O2)cc(OC)c1O` yielded an IC50 in assay [1] of 13.9 µM. For the same molecule, the inhibition entry in assay [2] is “Dose-dependent effect”. For the same molecule, the affinity in assay [3] corresponds to a Ki of 8.4 µM.

As usually defined, the IC50 is the concentration that inhibits the measured activity by half. The low end stands for greater potency in that assay, the high end for weaker potency in that assay. By Ki is commonly meant the dissociation constant of the complex between target and ligand, obtained from inhibition or displacement.

The values above are taken from ChEMBL document CHEMBL2384961, “Geranylated flavonoids displaying SARS-CoV papain-like protease inhibition from the fruits of Paulownia tomentosa” (Bioorg Med Chem, 2013).
